APP 5'UTR act = APP 5'UTR luciferase reporter activation | activation, % at 2 µM | hit rate 1% among 190,000 | SH-SY5Y APP 5'UTR luciferase reporter, luminescence; zero percent = DMSO vehicle wells;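 active means activation above a set limit, based on mean plus 3 SD of controls, cut at about 140% in these data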
NF-kB neuron act = raises NF-kB expression in human neuronal cells; NF-kB reporter expression; stronger effect = higher value; fold change at 12.5 µM; hit rate 1.6% among 190,000; AID 1239; in the data active means fold change above about 3.3
STAT3 inh-1 = STAT3 signaling inhibition | inhibition, % at 5.5 µM | AID 862 | hit rate 0.89% among 190,000 | U3A cells, IL-6 STAT3-luciferase reporter, luminescence; host cell line lacks STAT1;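 active means inhibition above the mean inhibition across all screened compounds plus 3 SD, cut at about 44% in these data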;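 further: 0% = DMSO only wells and 100% = 100 µM nifuroxazide control wells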
STAT1 activator = increases IFN-gamma driven STAT1 reporter signal | NIH 3T3 STAT1-luciferase reporter, luminescence; 100% = IFN-gamma alone, no compound | activation (% of control), % at 5.5 µM | hit rate 2.6% among 200,000 | AID 932;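 active means activation above the screen-wide mean activation plus 3 SD, cut at about 130% in these data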;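 further: raw ratio to IFN-gamma control signal so 100% means no change and 0% no light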
STAT1 inh = reduces IFN-gamma driven STAT1 reporter signal; inhibition, % at 5.5 µM; NIH 3T3 STAT1-luciferase reporter, luminescence; hit rate 0.35% among 200,000;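 active means inhibition above a set limit, the mean inhibition across all tested compounds plus 3 SD, cut at about 34% in these data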;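 further: 0% = IFN-gamma with DMSO and 100% = IFN-gamma with 300 µM nifuroxazide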
STAT3 act = STAT3 signaling activation; hit rate 0.91% among 190,000; activation (% of control), % at 5.6 µM; U3A cells, IL-6 STAT3-luciferase reporter, luminescence; 100% = signal with IL-6 EC80 alone; AID 871;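 active means activation above the screen-wide mean of compound activation plus 3 SD, cut at about 130% in these data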;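 further: 0% = background luminescence of wells with medium and substrate only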
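Material: STAT1-lacking human U3A cells, STAT3 luciferase reporter | Benchmarks: IL-6-only wells as 100% reference | Probe or stimulus: IL-6 (33 ng/mL) | Timing: Compound 1 h, then IL-6 6 h at 37 °C | Detection: Luminescence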
STAT3 inh-2 = STAT3 inhibition, confirmation assay; AID 1265; shares compounds with STAT3 inh-1; U3A cells, IL-6 STAT3 luciferase reporter, luminescence; cell line lacks STAT1; hit rate 45% among 1,200; inhibition, % at 5.7 µM;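 active means inhibition above the hit cutoff computed for the primary STAT3 screen, cut at about 44% in these data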;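 further: 0% = IL-6 plus DMSO and 100% = IL-6 plus nifuroxazide control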
NFkB inh 2 = inhibits NF-kappaB, counter-screen to STAT3 inhibitors; shares compounds with STAT3 inh-1; HEK293T NF-kB luciferase reporter, TNF-alpha induced; inhibition, % at 5.7 µM; hit rate 36% among 1,200; AID 1308;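 active means inhibition above the mean of solvent-only control wells plus 3 SD, cutoff set per campaign, cut at about 13% in these data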;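 further: 0% = TNF-alpha with DMSO and 100% = TNF-alpha with MG high control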
STAT1 inh 2 = STAT1 inhibition in STAT3 inhibitor counter-screen. inhibition, % at 5.7 µM. shares compounds with STAT3 inh-1. hit rate 27% among 1,200. NIH 3T3 STAT1-luciferase reporter, IFN-gamma induced, luminescence. AID 1317;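 active means inhibition above the mean plus 3 SD of solvent-only control wells, limit set per screening run, cut at about 16% in these data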;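 further: 0% = DMSO with IFN-gamma and 100% = nifuroxazide control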
* hit, by the source's call. Shown are actives, neighbours in structure and some others; about 4.9% of the full set was active somewhere.

Results for CC(C)(C)c1ccc(C(=O)Nc2cccc3c(=O)[nH][nH]c(=O)c23)cc1 ?
APP 5'UTR act: 91; NF-kB neuron act: 1.8; STAT3 inh-1: 67*; STAT1 activator: 94; STAT1 inh: 7; STAT3 act: 43; STAT3 inh-2: -6; NFkB inh 2: 3; STAT1 inh 2: -21

Results for COc1ccc(S(=O)(=O)N2CCc3ccccc32)cc1C(=O)NCCc1ccccn1 ?
APP 5'UTR act: -20; NF-kB neuron act: 0.91; STAT3 inh-1: 0; STAT1 activator: 106; STAT1 inh: -8; STAT3 act: 102

How did Cc1ccc(-n2ncc3c(SCC(=O)NNC(=O)c4ccco4)ncnc32)cc1 do in these assays?
APP 5'UTR act: 51; NF-kB neuron act: 1.9; STAT3 inh-1: 17; STAT1 activator: 100; STAT1 inh: -2; STAT3 act: 87

What do the screens show for `C/C(=N/NC(=O)c1cc(C(C)C)[nH]n1)c1cccs1`?
APP 5'UTR act: 108; NF-kB neuron act: 3.4*; STAT3 inh-1: 51*; STAT1 activator: 102; STAT1 inh: -2; STAT3 act: 61; STAT3 inh-2: 7; NFkB inh 2: -26; STAT1 inh 2: -64

Results for Cn1c(=O)n(C)c2cc([N+](=O)[O-])c(N3CCN(C(=O)c4ccccc4Cl)CC3)cc21 ?
APP 5'UTR act: 9; NF-kB neuron act: 0.51; STAT3 inh-1: 63*; STAT1 activator: 84; STAT1 inh: 18; STAT3 act: 53; STAT3 inh-2: 40; NFkB inh 2: 9; STAT1 inh 2: 11

Results for COC(=O)c1ccccc1NC(=O)CNc1cc(OC)c(OC)cc1C ?
APP 5'UTR act: -1; NF-kB neuron act: 0.96; STAT3 inh-1: 51*; STAT1 activator: 78; STAT1 inh: 24; STAT3 act: 58; STAT3 inh-2: 65*; NFkB inh 2: 18*; STAT1 inh 2: 26*

What do the screens show for `CC1CN(c2ccc([N+](=O)[O-])nc2)CC(C)O1` (centres undefined)?
APP 5'UTR act: 3; NF-kB neuron act: 1.4; STAT3 inh-1: 8; STAT1 activator: 110; STAT1 inh: -11; STAT3 act: 100

Results for Nc1nnnn1/N=C/c1cccc(O)c1 ?
APP 5'UTR act: -3; NF-kB neuron act: 1.1; STAT3 inh-1: -22; STAT1 activator: 104; STAT1 inh: -5; STAT3 act: 130

Results for CC(CCc1ccccc1)NC(=O)C(=O)NCCc1ccccc1 (centres undefined) ?
APP 5'UTR act: 18; NF-kB neuron act: 1; STAT3 inh-1: 7; STAT1 activator: 99; STAT1 inh: 1; STAT3 act: 95

What do the screens show for `CSCC[C@H](NC(=O)OC(C)(C)C)c1nnc(SCc2ccc(F)cc2)o1`?
APP 5'UTR act: -13; NF-kB neuron act: 0.76; STAT3 inh-1: 2; STAT1 activator: 104; STAT1 inh: -4; STAT3 act: 100

How did CC(C)c1ccc2oc(-c3ccc(N)cc3)nc2c1 do in these assays?
APP 5'UTR act: 125; NF-kB neuron act: 3.4*; STAT3 inh-1: 78*; STAT1 activator: 87; STAT1 inh: 28; STAT3 act: 36; STAT3 inh-2: 32; NFkB inh 2: 5; STAT1 inh 2: -88

How did OCC1CCCN(C(=S)Nc2ccc(Oc3ccccc3)cc2)C1 (centres undefined) do in these assays?
APP 5'UTR act: 69; NF-kB neuron act: 2.4; STAT3 inh-1: -6; STAT1 activator: 147*; STAT1 inh: -54; STAT3 act: 109

Results for CC(=O)Nc1ccc(S(=O)(=O)Nc2nc3ccc(C)cc3s2)cc1 ?
APP 5'UTR act: 5; NF-kB neuron act: 1.1; STAT3 inh-1: 8; STAT1 activator: 104; STAT1 inh: -5; STAT3 act: 96

Results for CN1CCc2c(sc3c2C(=O)NC(c2ccccn2)N3)C1 (centres undefined) ?
APP 5'UTR act: 8; NF-kB neuron act: 1; STAT3 inh-1: 0; STAT1 activator: 104; STAT1 inh: -4; STAT3 act: 103

How did CCCCCCn1c2c(c(=N)c3c1CCC3)CCC2 do in these assays?
APP 5'UTR act: 16; NF-kB neuron act: 0.71; STAT3 inh-1: 81*; STAT1 activator: 70; STAT1 inh: 34; STAT3 act: 36; STAT3 inh-2: 82*; NFkB inh 2: 35*; STAT1 inh 2: 27*

How did O=C(Nc1nc(-c2ccc(-c3ccccc3)cc2)cs1)c1cc([N+](=O)[O-])ccc1N1CCOCC1 do in these assays?
APP 5'UTR act: 15; NF-kB neuron act: 1.1; STAT3 inh-1: 2; STAT1 activator: 107; STAT1 inh: -10; STAT3 act: 103

Results for COc1ccc(/C=N/NC(=O)c2nonc2C)cc1 ?
APP 5'UTR act: 1; NF-kB neuron act: 1.6; STAT3 inh-1: 30; STAT1 activator: 129*; STAT1 inh: -32; STAT3 act: 77

What do the screens show for `CNS(=O)(=O)c1cccc(C(=O)OCC(=O)Nc2ccc(-c3nc4ccc(C)cc4s3)cc2)c1`?
APP 5'UTR act: 167*; NF-kB neuron act: 1; STAT3 inh-1: 68*; STAT1 activator: 73; STAT1 inh: 28; STAT3 act: 46; STAT3 inh-2: 32; NFkB inh 2: -13; STAT1 inh 2: -79

How did Cc1ccc(/C=C/C(=O)NC2=NCCS2)cc1 do in these assays?
APP 5'UTR act: 180*; NF-kB neuron act: 5.6*; STAT3 inh-1: 71*; STAT1 activator: 147*; STAT1 inh: -52; STAT3 act: 40; STAT3 inh-2: 35; NFkB inh 2: -9; STAT1 inh 2: -122

What do the screens show for `CC1C/C(=C/c2ccncc2)C(=O)/C(=C/c2ccncc2)C1` (centres undefined)?
APP 5'UTR act: -95; NF-kB neuron act: 0.23; STAT3 inh-1: 53*; STAT1 activator: 75; STAT1 inh: 26; STAT3 act: 57; STAT3 inh-2: 44*; NFkB inh 2: -20; STAT1 inh 2: 19*

How did O=C(O)c1cc(N/N=C/c2ccc3c(c2)OCO3)ccc1Cl do in these assays?
APP 5'UTR act: 121; NF-kB neuron act: 1.1; STAT3 inh-1: -16; STAT1 activator: 82; STAT1 inh: 19; STAT3 act: 122

How did CCNC(=O)NC(=O)C(C)OC(=O)Cc1coc2cc3c(cc12)CCC3 (centres undefined) do in these assays?
APP 5'UTR act: 14; NF-kB neuron act: 0.99; STAT3 inh-1: 7; STAT1 activator: 97; STAT1 inh: 3; STAT3 act: 101

How did CC1(c2ccccc2)NC(=S)N2C1NC(=S)N2c1ccccc1 (centres undefined) do in these assays?
APP 5'UTR act: 1; NF-kB neuron act: 1.5; STAT3 inh-1: 7; STAT1 activator: 103; STAT1 inh: -3; STAT3 act: 98

Bioassay records deposited in PubChem BioAssay by several laboratories.
